Data: article PMC3899495 (Clinical Pharmacokinetics, 2013)
Where two headings read alike, the source gives them in different places.

Legend:
[1] = cited from earlier work
[2] = assay type: in vivo, human; conditions: single 0.4 U/kg s.c., geometric mean (CV %), n = 6; for AUC0–∞ / C max: serum, ELISA
How it was run: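 Subjects grouped by screening Cockcroft–Gault creatinine clearance. Non-dialysis subjects received one 0.4 U/kg subcutaneous dose (100 U/mL) into a lifted thigh skin fold at 0800 hours. Serum was sampled pre-dose through 120 h. Concentrations were measured by validated sandwich ELISA (mouse anti-human-insulin monoclonal capture, biotinylated mouse monoclonal detection; serum LLOQ 20 pM). Parameters came from individual concentration–time curves; CL/F = dose/AUC0–∞.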

[3] = Tolerability after single dose; assay type: in vivo, human; conditions: single 0.4 U/kg s.c. dose(s)
How it was run: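 Adults 18–85 y, BMI ≤40 kg/m2, in five renal-function groups. 0.4 U/kg s.c. into thigh: non-ESRD once; ESRD twice, post-hemodialysis and ~13 h pre-hemodialysis. In-house ≥48 h; follow-up 7–21 days after last dose. Also physical exam, biochemistry, hematology, urinalysis. AEs graded for severity and relationship; severe hypoglycemia = requiring assistance (ADA). Blood glucose sampled to 68 h (ESRD) or 120 h.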

[4] = varying degrees of impaired hepatic function; cited from earlier work
[5] = cited from earlier work; remark: listed apart in the source
[6] = mild renal impairment (CLCR 50–80 mL/min)
[7] = moderate renal impairment (CLCR 30–49 mL/min)
[8] = normal renal function (CLCR >80 mL/min)
[9] = severe renal impairment (CLCR <30 mL/min)

Substance: regular human insulin
- effect of impaired renal function on pharmacokinetics ([1]; patients with diabetes): affect the pharmacokinetics

Substance: insulin detemir
- effect of impaired renal function on pharmacokinetics [1]: reportedly unaffected

Substance: insulin aspart
- effect of impaired renal function on pharmacokinetics [1]: reportedly unaffected

Substance: insulin lispro
- effect of impaired renal function on pharmacokinetics ([1]; patients with diabetes): affect the pharmacokinetics

Substance: Insulin degludec
- CL/F (apparent clearance, dose/AUC0–∞) [2, 6]: 19.1 (31) mL/h/kg
- AUC0–∞ [2, 6]: 126,096 (49) pmol·h/L
- C max [2, 6]: 3,502 (30) pmol/L
- CL/F (apparent clearance, dose/AUC0–∞) [2, 7]: 20.5 (39) mL/h/kg
- AUC0–∞ [2, 7]: 117,646 (32) pmol·h/L
- C max [2, 7]: 3,237 (39) pmol/L
- CL/F (apparent clearance, dose/AUC0–∞) [2, 8]: 22.0 (32) mL/h/kg
- AUC0–∞ [2, 8]: 109,472 (26) pmol·h/L
- C max [2, 8]: 3,085 (28) pmol/L
- CL/F (apparent clearance, dose/AUC0–∞) [2, 9]: 18.9 (24) mL/h/kg
- AUC0–∞ [2, 9]: 127,268 (28) pmol·h/L
- C max [2, 9]: 3,918 (28) pmol/L
- severe adverse events ([3]; 32 subjects exposed): None
- severe hypoglycemic episodes ([3]; all subjects): No severe hypoglycemic episodes
- effect of impaired hepatic function on ultra-long pharmacokinetic properties [4]: preserved
- within-subject variability in glucose-lowering effect (AUC values) compared with insulin glargine [5]: four-times lower
